Tested on: MS2 coat protein
Assay: apparent Kd, MS2 coat protein; higher = weaker binding; RNA-MaP array; tryptophan 2.4 mM where present
How it was run: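 Designs on Illumina sequencing-chip clusters, transcribed by stalled E. coli RNA polymerase, were exposed to SNAP-549-labelled MS2 coat protein in doubling steps from 0.7 or 1.5 nM up to 3 µM, without and then with constant ligand. The buffer held 100 mM Tris-HCl pH 7.5, 80 mM KCl, 4 mM MgCl2, BSA, DTT, yeast tRNA and Tween-20. Apparent Kd values are medians of filtered per-cluster binding-curve fits to green signal normalised to red-channel RNA signal and control-cluster median Fmax.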

[1] = designed as: OFF switch for tryptophan, no ligand
[2] = ligand present: tryptophan, designed as: OFF switch for tryptophan
[3] = designed as: ON switch for tryptophan, no ligand
[4] = ligand present: tryptophan, designed as: ON switch for tryptophan

| Sequence | apparent Kd [1] | apparent Kd [2] | apparent Kd [3] | apparent Kd [4] |
| --- | --- | --- | --- | --- |
| AGGUGCGGCACGGCCGCCACUGCGGUGGUGUGACAUGAGGAUCACCCAUGUUGUCAUGCGGCCCUUAGGACCGGGUGGCGUGCCU | 39.7 nM | 46 nM |  |  |
| GCUCACAUGAGGAUCACCCAUGUACGUCCGCGAGGACCGGUACGGCCGCCACUCGUGUUAGCUUCAAACUUGUUAGUGUUAAACA |  |  | 40.4 nM | 16.1 nM |
| AAUAAUAGGUGAUCUUGUGUCGUACCGUAACGAGGACCGGUACGGCCGCCACUCGAACAUGAGGAUCACCCAUGUAUGUAUGAUA |  |  | 171 nM | 128 nM |
| CACGAAAGAUCGGCCGCCACUAAUCGAUGUGUUCUUUCACAUGAGGAUCACCCAUGUUCUUGCGUUAGGACCGGGAUUGAGCGUG | 38.7 nM | 31.9 nM |  |  |
| CUACAUGUAGUUAAACCGGUCAACAAUAAUCGAGGACCGGUACGGCCGCCACUCGAUGUGUUAUACACAUGAGGAUCACCCAUGU |  |  | 23.2 nM | 18.9 nM |
| UAUAAUAACUCGGCCGCCACUGGCACAUGAGGAUCACCCAUGUCUAUAUAUAAUAUAUAGUUGCACAGGACCGGGAGAUAUAUAU | 8.95 nM | 8.21 nM |  |  |
| CCGCCUGCCUCACAUGAGGAUCACCCAUGUCGAGGACCGGUACGGCCGCCACUCGUCGUCGGUAAUACAGGCAUUGAAUAAUAUA | 11.2 nM | 45.1 nM |  |  |
| AACAUGAGGAUCACCCAUGUCCCAUGUGAACGAGGACCGGUACGGCCGCCACUCGACCGAGGCGGCACAUGAGGAUCACCCGCAU |  |  | 375 nM | 926 nM |
| UCGUUUUAGUCGGCCGCCACUGUAUGCAUGUUUAACAUGAGGAUCACCCAUGUCCCGUACUAUUUCAGGACCGGGACGUAAUCGA |  |  | 322 nM | 156 nM |
| UAUAUAUAUCACUAACUGUUCUUGAGGUCUCGAGGACCGGUACGGCCGCCACUCGGGCCGCCUCACAUGAGGAUCACCCAUGUCC | 56.4 nM | 68.2 nM |  |  |
| GAGCUCGUGGACUGGCGUGCUCCGCUCCGUCGAGGACCGGUACGGCCGCCACUCGACAUGAGGAUCACCCAUGUGUGAGCUCGCU | 75.3 nM | 54.2 nM |  |  |
| CACGAAAGAUCGGCCGCCACUAAUCUAUGUGUUCUUUCACAUGAGGAUCACCCAUGUUCUUGCGUUAGGACCGGGAUUGAGCGUG | 34.1 nM | 36.4 nM |  |  |
| AUUGUGAAGUCGGCCGCCACUGGUUAGUUUAACCUCAUGUAACAUGAGGAUCACCCAUGUAAUGACAGGACCGGGACAAUAGUAA | 187 nM | 151 nM |  |  |
| ACAUGAGGAUCACCCAUGUAACGGCAUAAUCGAGGACCGGUACGGCCGCCACUCGGAAUCAGUGACAGGCAUAUUUAUUAUAAGA | 9.88 nM | 10 nM |  |  |
| GGGAGGGAGGCGGCCGCCACUGAUUUUCAUAUAUAUAUAACAUGAGGAUCACCCAUGUGGAUAUACAGGACCGGGCCUUUUUUUU |  |  | 19.8 nM | 13.2 nM |
| GUCUUUGACGAUCUGGGAAAACCAGAUCGACGAGGACCGGUACGGCCGCCACUCGUGUUUUCUUUACAUGAGGAUCACCCAUGUA |  |  | 13.1 nM | 12.7 nM |
| ACAUUGCGCACGGCCGCCACUGGCUAUAGAUUUAUAGCAUUAAUGAACAUGAGGAUCACCCAUGUCAGGACCGGGUGCGAACCAU |  |  | 17.3 nM | 19.7 nM |
| CGCAACAUGAGGAUCACCCAUGUAAUGACGCGAGGACCGGUACGGCCGCCACUCGCCUGCCAAUGAGCGCAUGCGGCCUGGGUAU | 11.6 nM | 14.5 nM |  |  |
| CCAUAAGUACCGGUCCUCAGAUCCUCAUGACGAGGACCGGUACGGCCGCCACUCGAAACAUGAGGAUCACCCAUGUAAUAAUACC | 39.2 nM | 26.4 nM |  |  |
| GAUCGAAAUAACGCAUAGGAAAACUAUGCGCGAGGACCGGUACGGCCGCCACUCGUCCUCACAUGAGGAUCACCCAUGUACGAUC | 22.4 nM | 58.6 nM |  |  |
| AUUCAUGGAAACAUGACAUAGGGAUCACUCCGAGGACCGGUACGGCCGCCACUCGCGAGGAGGCACAUGAGGAUCACCCAUGUUA |  |  | 49 nM | 39.7 nM |
| ACACAAUACAUGAGGAUCACCCAUGUAUAACGAGGACCGGUACGGCCGCCACUCGAAUACUGUAAUCCUCGGAAUAUUAUGUGAA | 39 nM | 19.1 nM |  |  |
| AACAUCACAACGGCCGCCACUGCACAUGACAACAUGAGGAUCACCCAUGUGGAUCACCCAUGUCCCAGGACCGGGUUAUGAGGAU |  |  | 29.1 nM | 25.9 nM |
| UUAUAAGUACCGGUCCUCAGAUCCUCAUGACGAGGACCGGUACGGCCGCCACUCGAAACAUGAGGAUCACCCAUGUAAUAACAUU | 20 nM | 20.1 nM |  |  |
| GGGUCAGGCGCGGCCGCCACUGCGGUGAUGUGACAUGAGGAUCACCCAUGUUGUCAUGUGGCACAUAGGACCGGGUGCCUGGCCC | 30.1 nM | 29.9 nM |  |  |
| AGAGGUAUACAUGGAAACAUGUAUAUUUCACGAGGACCGGUACGGCCGCCACUCGGUACCGGAAACACAUGAGGAUCACCCAUGU | 18.7 nM | 16.9 nM |  |  |
| AAUUCAAGGUUCUUGAUGUAUUAUAUAUUUCGAGGACCGGUACGGCCGCCACUCGUUAAUUACAUGAGGAUCACCCAUGUUAGCU | 17 nM | 20.9 nM |  |  |

— the EternaBench riboswitch data
